A short description of series [1]: Apparent permeability from basolateral to apical side in human Caco2 cells. Type of series: ADME, cell-based. The following applies: Caco-2. In general terms: Passage across Caco-2 layers is used to estimate intestinal permeability.
Series [2] can be described thus: Apparent permeability from apical to basolateral side in human Caco2 cells. The format is ADME, cell-based. The following applies: Caco-2.
Series [3] in a line: Permeability of the compound at pH 7.4 by PAMPA assay. The format is physicochemical. The following applies: read-out: permeability.
Series [4] is described as follows: Efflux ratio of permeability from basolateral to apical side over apical to basolateral side in human Caco2 cells. The following applies: Caco-2. Type of series: ADME, cell-based.
The nature of series [5]: Permeability of the compound at pH 7.4 assessed as drug retention by PAMPA assay. Type of series: physicochemical. Background: The PAMPA barrier holds no transporters, so it reflects passive diffusion.
The nature of series [6]: Half life in mouse microsomes. The format is ADME, Microsome.
Series [7] in a line: Half life in human plasma. The format is ADME, cell-free. In short, it runs like this:
(§1)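 Compound stability incubated in human or mouse plasma; half-life determined, with known drugs as controls.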

Series [8] can be described thus: Intrinsic clearance in mouse microsomes. The format is ADME, Microsome.
For series [9], the system named is MDA-MB-231. Kind of series: Induction of apoptosis in human triple-negative MDA-MB-231 cells assessed as increase in DR5 level after 12 hrs by western blot analysis. The format is functional, cell-based. A general note: Immunoblotting shows a protein as a band on a membrane.
Series [10] deals with MDA-MB-231. Kind of series: Induction of apoptosis in human triple-negative MDA-MB-231 cells assessed as cell shrinkage at 16 uM after 6 to 48 hrs by microscopic analysis. Type of series: functional, cell-based.
For series [11], the system named is MDA-MB-231. Kind of series: Cell cycle arrest in human triple-negative MDA-MB-231 cells assessed as accumulation at G0/G1 phase at 8.5 uM after 12 hrs by propidium iodide staining-based flow cytometry (reference value: 48.36%). Type of series: functional.
Series [12] deals with MCF7. Kind of series: Antiproliferative activity against human ER-positive MCF7 cells after 72 hrs by CellTiter-Glo assay. The format is functional, cell-based.
Series [13] relates to MDA-MB-231. Kind of series: Induction of apoptosis in human triple-negative MDA-MB-231 cells assessed as increase in cleaved caspase-3 level after 6 to 12 hrs by western blot analysis. Type of series: functional, cell-based.
For series [14], the system named is MDA-MB-231. The experiment in a line: Cell cycle arrest in human triple-negative MDA-MB-231 cells assessed as accumulation at G2/M phase at 8.5 uM after 12 hrs by propidium iodide staining-based flow cytometry (reference value: 20.40%). Type of series: functional.
A short description of series [15]: Half life in human microsomes. The format is ADME, Microsome.
The test system of series [16] is MDA-MB-231. The experiment in a line: Induction of apoptosis in human triple-negative MDA-MB-231 cells assessed as early apoptotic cells after 12 hrs by Annexin V-FITC/propidium iodide staining-based flow cytometry (reference value: 3.1%). The format is functional.
The nature of series [17]: Plasma protein binding in human. The format is ADME, cell-free. The following applies: read-out: PPB (converted).
Series [18] in a line: Intrinsic clearance in human microsomes. The format is ADME, Microsome.
Series [19] relates to MDA-MB-231. The experiment in a line: Antiproliferative activity against human triple-negative MDA-MB-231 cells after 72 hrs by CellTiter-Glo assay. The format is functional, cell-based. The following applies: MDA-MB-231, 72 h.
Series [20] relates to MDA-MB-231. Kind of series: Induction of apoptosis in human triple-negative MDA-MB-231 cells assessed as increase in cleaved caspase-9 level after 6 to 12 hrs by western blot analysis. The format is functional, cell-based.
Series [21] concerns MDA-MB-231. Kind of series: Antiproliferative activity against human triple-negative MDA-MB-231 cells at 9 uM after 72 hrs by CellTiter-Glo assay. Type of series: functional, cell-based.
Series [22] deals with MDA-MB-231. Kind of series: Cell cycle arrest in human triple-negative MDA-MB-231 cells assessed as accumulation at S phase at 8.5 uM after 12 hrs by propidium iodide staining-based flow cytometry (reference value: 31.23%). Type of series: functional.
Series [23] has as its system MDA-MB-231. The experiment in a line: Induction of apoptosis in human triple-negative MDA-MB-231 cells assessed as late apoptotic cells after 12 hrs by Annexin V-FITC/propidium iodide staining-based flow cytometry (reference value: 3.7%). The format is functional.
The subject of series [24] is MDA-MB-231. The experiment in a line: Induction of apoptosis in human triple-negative MDA-MB-231 cells assessed as necrotic cells after 12 hrs by Annexin V-FITC/propidium iodide staining-based flow cytometry (reference value: 0.1%). Type of series: functional.
In series [25] the test system is MDA-MB-231. The experiment in a line: Induction of apoptosis in human triple-negative MDA-MB-231 cells assessed as viable cells after 12 hrs by Annexin V-FITC/propidium iodide staining-based flow cytometry (reference value: 93.1%). Type of series: functional.
The subject of series [26] is MDA-MB-231. Kind of series: Induction of apoptosis in human triple-negative MDA-MB-231 cells assessed as increase in cleaved caspase-8 level after 6 to 12 hrs by western blot analysis. The format is functional, cell-based.
The subject of series [27] is MDA-MB-231. The experiment in a line: Induction of DNA fragmentation in human triple-negative MDA-MB-231 cells at 8.5 uM by propidium iodide staining-based flow cytometry. Type of series: functional, cell-based. The following applies: TDE = time-dependent effect.
Series [28] can be described thus: Half life in mouse plasma. Type of series: ADME, cell-free. The procedure, abridged:
as §1

Series [29] can be described thus: Plasma protein binding in mouse. The format is ADME. The following applies: read-out: PPB (converted).
Series [30] concerns MDA-MB-231. Kind of series: Induction of apoptosis in human triple-negative MDA-MB-231 cells assessed as cell death at 16 uM after 6 to 48 hrs by microscopic analysis. Type of series: functional, cell-based.
Series [31] relates to MDA-MB-231. Kind of series: Induction of apoptosis in human triple-negative MDA-MB-231 cells assessed as increase in cleaved PARP level by western blot analysis. The format is functional, cell-based. The following applies: TDE = time-dependent effect.
The test system of series [32] is MDA-MB-231. Kind of series: Induction of apoptosis in human triple-negative MDA-MB-231 cells assessed as cell detachment at 16 uM after 6 to 48 hrs by microscopic analysis. The format is functional, cell-based.
Series [33] relates to MDA-MB-231. The experiment in a line: Induction of apoptosis in human triple-negative MDA-MB-231 cells assessed as decrease in caspase-7 level after 6 to 12 hrs by western blot analysis. The format is functional, cell-based.
Series [34] has as its system MDA-MB-231. The experiment in a line: Antiproliferative activity against human triple-negative MDA-MB-231 cells at <= 50 uM after 72 hrs by CellTiter-Glo assay. The format is functional, cell-based.
Series [35] has as its system HepG2. Kind of series: Cytotoxicity against human HepG2 cells at <= 50 uM after 72 hrs by CellTiter-Glo assay. Type of series: cell-based. The following applies: hepg2, 72 h.
The subject of series [36] is HEK293. Kind of series: Cytotoxicity against HEK293 cells at <= 50 uM after 72 hrs by CellTiter-Glo assay. The format is cell-based. The following applies: human, hek293, 72 h.
For series [37], the system named is MDA-MB-231. Kind of series: Antiproliferative activity against human triple-negative MDA-MB-231 cells at 22 uM after 72 hrs by CellTiter-Glo assay. The format is functional, cell-based.

pEC50: −log10 of the molar value. Active and inactive are the calls of the source. The calls are words filed in the database; no cut-off is given here.

In general, Papp B→A refers to the apparent permeability from the basolateral to the apical side of a cell layer. As a reminder, the Papp A→B is the apparent permeability from the apical to the basolateral side of a cell layer. What is called efflux ratio is the permeability from basolateral to apical divided by that in the opposite direction, in the common usage. `NC(=O)N1c2ccccc2C=Cc2ccccc21` [CARBAMAZEPINE]: the Papp B→A in series [1] was 42.8 ×10⁻⁶ cm/s. Besides, the Papp A→B in series [2] was 66.7 ×10⁻⁶ cm/s. The Papp in series [3] worked out at 128 ×10⁻⁶ cm/s. Besides, the efflux ratio in series [4] was 0.6. In series [5], the permeability was found to be 40.9%.

The half-life is how long it takes for the measured level to halve. A low value points to fast loss. In general, CLint scaled refers to the capacity of the preparation to metabolise the compound, expressed as a volume cleared per time. Broadly, the pEC50 is the negative decadic logarithm of the EC50, by convention in mol/L. As to `CC(C)c1ccc2c(c1)CC[C@H]1[C@](C)(CNS(=O)(=O)c3c(F)c(F)c(F)c(F)c3F)CCC[C@]21C`, the half-life in series [6] is 0.51 h; in series [7], 6.76 h; in [15] it was 0.93 h; in [28] it was 37.7 h. Further, the CLint scaled in series [8] was 112 mL/min/kg; in [18], 22.3 mL/min/kg. In series [1], the Papp B→A was 1.57 ×10⁻⁶ cm/s. In addition, the result in series [9], in [10], in series [13], in [20], in series [21] and in series [26] was Active. Moreover, the outcome in [30], in series [32] and in series [33] was Active. Besides, the Activity was 61.26% in series [11]; 18.37% in series [14]; 21.3% in series [16]; 20.37% in series [22]; 16.7% in [23]; 0.5% in series [24]. The results for the Activity in series [25], in series [27] and in series [31] were 61.5%, “tde” and “tde”, respectively. For the same molecule, the Papp A→B in [2] worked out at 1.96 ×10⁻⁶ cm/s. Besides, in series [12], the result was inactive. Besides, the fraction unbound was 0.052 in series [17] and 0.007 in series [29]. Besides, the Papp in [3] was 62.5 ×10⁻⁶ cm/s. In [19], this molecule gave a pEC50 of 5.05. Moreover, the efflux ratio in [4] was found to be 0.8. Moreover, the permeability in series [5] was found to be 60.4%.

For the molecule `CC(C)c1cc2c(c(O)c1O)[C@@]13CCCC(C)(C)[C@@H]1C[C@@H]2OC3=O` [CARNOSOL], the result in series [34] and in series [37] was Active. Moreover, the Activity entry in series [35] and in series [36] was “Non-toxic” each time.

Turning to `CC1CC(OC(=O)C(O)c2ccccc2)CC(C)(C)N1C` (centres undefined) [EUCATROPINE], the half-life in [7] is 0.42 h; in series [28], 1.8 h.

The values above are taken from ChEMBL document CHEMBL3616432, “(+)-Dehydroabietylamine derivatives target triple-negative breast cancer” (Eur J Med Chem, 2015).
